Laboratory results reported in ChEMBL document CHEMBL1142699 (J Med Chem, 2005).
Numbered stars: 1 amine (or outer) side, 2 acyl side, 3 side chain; on linkers, the order of the positions; unused ones are H or OH. Square brackets hold non-standard residues; d marks the D form. Peptide text beside a SMILES is read from it. * marks the point of attachment. X1 = N[C@@H](Cc1ccccc1)CN(CC(=O)[*:2])[*:1]; Phe(4-F) = N[C@@H](Cc1ccc(F)cc1)C(=O)O; N(NH2)2 = NN(N)*; NHNH2 = NN*

Assays:
[1] = biological target: T1, Nociceptin receptor (Homo sapiens, UniProt P41146); assay: Receptor binding affinity for recombinant human N/OFQ peptide receptor (NOP) expressed in chinese hamster ovary cells; type: cell-based, CHO
T1 sequence (P41146 whole entry): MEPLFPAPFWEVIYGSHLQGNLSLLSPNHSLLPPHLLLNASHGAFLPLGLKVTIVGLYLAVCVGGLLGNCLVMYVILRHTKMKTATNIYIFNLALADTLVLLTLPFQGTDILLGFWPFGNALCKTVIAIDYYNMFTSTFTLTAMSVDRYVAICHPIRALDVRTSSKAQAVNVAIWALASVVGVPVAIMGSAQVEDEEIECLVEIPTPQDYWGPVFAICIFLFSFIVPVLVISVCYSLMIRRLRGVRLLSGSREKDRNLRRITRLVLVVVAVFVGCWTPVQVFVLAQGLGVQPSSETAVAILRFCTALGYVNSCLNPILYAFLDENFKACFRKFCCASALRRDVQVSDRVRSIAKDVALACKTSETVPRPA

[2] = biological target: T1, Nociceptin receptor; assay: Agonist potency against GTPgammaS binding in CHO cell membranes expressing the human NOP receptor (CHOhNOP)
[3] = biological target: Nociceptin receptor (Cavia porcellus) (UniProt P47748); assay: Maximal inhibition of electrically evoked contraction of guinea pig ileum; Effect evident only in some tissues; type: functional, tissue-based; details: filed as agonist
Nociceptin receptor (Cavia porcellus), sequence (P47748 whole entry): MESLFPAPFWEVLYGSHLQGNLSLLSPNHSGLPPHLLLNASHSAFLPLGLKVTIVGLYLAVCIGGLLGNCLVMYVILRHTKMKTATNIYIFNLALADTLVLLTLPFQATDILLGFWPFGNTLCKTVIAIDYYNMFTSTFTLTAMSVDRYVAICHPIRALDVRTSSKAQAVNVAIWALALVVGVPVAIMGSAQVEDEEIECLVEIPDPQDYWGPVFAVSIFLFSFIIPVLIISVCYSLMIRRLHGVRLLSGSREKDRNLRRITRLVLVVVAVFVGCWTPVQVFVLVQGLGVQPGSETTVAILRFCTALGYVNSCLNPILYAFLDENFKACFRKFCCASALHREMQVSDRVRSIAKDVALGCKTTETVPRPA

[4] = biological target: Nociceptin receptor (Cavia porcellus) (UniProt P47748); assay: Inhibition of electrically evoked contraction of guinea pig ileum; Effect evident only in some tissues; type: functional, tissue-based; details: filed as agonist
[5] = biological target: T1, Nociceptin receptor; assay: Inhibition of forskolin stimulated cAMP levels in CHO cells expressing the human NOP receptor (CHOhNOP)
[6] = biological target: Nociceptin receptor (Cavia porcellus) (UniProt P47748); assay: Antagonistic potency against N/OFQ in electrically evoked contractions of guinea pig ileum at 1 uM; type: functional, tissue-based
[7] = biological target: Nociceptin receptor (Mus musculus) (UniProt P35377); assay: Inhibition of electrically evoked contraction of mouse vas deferens; Effect evident only in some tissues; type: functional; details: filed as agonist
Nociceptin receptor (Mus musculus), sequence (P35377 whole entry): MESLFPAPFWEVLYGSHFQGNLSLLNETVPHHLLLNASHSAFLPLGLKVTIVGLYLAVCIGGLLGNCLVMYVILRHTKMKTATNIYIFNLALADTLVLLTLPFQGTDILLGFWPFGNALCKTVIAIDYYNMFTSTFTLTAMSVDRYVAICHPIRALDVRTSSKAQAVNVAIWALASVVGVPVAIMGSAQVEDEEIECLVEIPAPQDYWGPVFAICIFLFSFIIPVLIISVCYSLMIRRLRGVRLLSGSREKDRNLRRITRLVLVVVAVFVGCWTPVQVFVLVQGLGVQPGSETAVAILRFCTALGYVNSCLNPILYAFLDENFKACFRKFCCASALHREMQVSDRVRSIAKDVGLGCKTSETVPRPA

[8] = biological target: Nociceptin receptor (Mus musculus) (UniProt P35377); assay: Antagonistic potency against N/OFQ in electrically evoked contraction of mouse vas deferens at 1 uM; type: functional, tissue-based
Procedure, shortened: (§1)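 Male Swiss mice (25-30 g). Vas deferens in 5 mL baths of Mg2+-free Krebs at 33 °C, 0.3 g tension, field-stimulated with supramaximal 1 ms pulses at 0.05 Hz, isotonic recording.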

[9] = biological target: Nociceptin receptor (Mus musculus) (UniProt P35377); assay: Maximal inhibition of electrically evoked contraction of mouse vas deferens; Effect evident only in some tissues; type: functional; details: filed as agonist
[10] = biological target: Nociceptin receptor (Mus musculus) (UniProt P35377); assay: Maximal inhibition of electrically evoked contraction of mouse vas deferens; type: functional, tissue-based
[11] = biological target: Nociceptin receptor (Cavia porcellus) (UniProt P47748); assay: Maximal inhibition of electrically evoked contraction of guinea pig ileum; type: functional, tissue-based
[12] = biological target: Nociceptin receptor (Mus musculus) (UniProt P35377); assay: Antagonistic potency against N/OFQ in electrically evoked contraction of mouse vas deferens at 0.1 uM; type: functional, tissue-based; procedure, shortened: as §1
[13] = biological target: Nociceptin receptor (Mus musculus, UniProt P35377); assay: Inhibition of electrically evoked contraction of mouse vas deferens; type: functional
Nociceptin receptor (Mus musculus, UniProt P35377), sequence (P35377 whole entry): as above
Procedure, shortened: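 Vas deferens from male Swiss mice (25-30 g), in Mg2+-free Krebs at 33 °C under 0.3 g resting tension. Field-stimulated with 1 ms supramaximal pulses at 0.05 Hz; twitches recorded isotonically. After ~1 h equilibration, cumulative concentration-response curves in 0.5 log steps. […] 5-8 experiments.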

[14] = biological target: Nociceptin receptor (Cavia porcellus, UniProt P47748); assay: Inhibition of electrically evoked contraction of guinea pig ileum; type: functional, tissue-based
Nociceptin receptor (Cavia porcellus, UniProt P47748), sequence (P47748 whole entry): as the sequence (P47748 whole entry) above
Procedure, shortened: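 Guinea pig ileum from albino animals (250-300 g), in Krebs at 37 °C under 0.3 g resting tension. Field-stimulated with 1 ms supramaximal pulses at 0.05 Hz; twitches recorded isotonically. After ~1 h equilibration, cumulative concentration-response curves in 0.5 log steps. […] 5-8 experiments.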

C[C@H](NC(=O)CNC(=O)[C@@H](NC(=O)[C@H](Cc1ccccc1)NC(=O)CNC(=O)CNC(=O)CNCc1ccccc1)[C@@H](C)O)C(=O)N[C@@H](CCCN=C(N)N)C(=O)N[C@@H](CCCCN)C(=O)N[C@@H](CO)C(=O)N[C@@H](C)C(=O)N[C@@H](CCCN=C(N)N)C(=O)N[C@@H](CCCCN)C(=O)N[C@@H](CCCN=C(N)N)C(=O)N[C@@H](CCCCN)C(=O)N[C@@H](CC(N)=O)C(=O)N[C@@H](CCC(N)=O)C(N)=O
Ki [1]: 0.129 nM

CC(C)C[C@H](NC(=O)[C@H](CCCCN)NC(=O)[C@H](CCCN=C(N)N)NC(=O)[C@H](C)NC(=O)[C@H](CO)NC(=O)[C@H](CCCCN)NC(=O)[C@H](CCCN=C(N)N)NC(=O)[C@H](C)NC(=O)CNC(=O)[C@@H](NC(=O)[C@H](Cc1ccc(F)cc1)NC(=O)CNC(=O)CNC[C@@H](N)Cc1ccccc1)[C@@H](C)O)C(=O)N[C@@H](C)C(=O)N[C@@H](CC(N)=O)C(=O)N[C@@H](CCC(N)=O)C(N)=O (H-[X1]G[Phe(4-F)]TGARKSARKLANQ-NH2)
EC50 [2]: 0.813 nM | Ki [1]: 0.0479 nM | Emax [3]: Agonist | Log EC50 [4]: Agonist | EC50 [5]: 0.479 nM | pKb [6]: 8.32 | Activity [7]: Agonist | pKb [8]: 7.9 | Emax [9]: Agonist

CC(C)C[C@H](NC(=O)[C@H](CCCCN)NC(=O)[C@H](CCCNC(=N)N)NC(=O)[C@H](C)NC(=O)[C@H](CO)NC(=O)[C@H](CCCCN)NC(=O)[C@H](CCCNC(=N)N)NC(=O)[C@H](C)NC(=O)CNC(=O)[C@@H](NC(=O)[C@H](Cc1ccccc1)NC(=O)CNC(=O)CNC(=O)[C@@H](N)Cc1ccccc1)[C@@H](C)O)C(=O)N[C@@H](C)C(=O)N[C@@H](CC(N)=O)C(=O)N[C@@H](CCC(N)=O)C(=O)O
Emax [10]: 95% | Emax [11]: 58%

C[C@H](NC(=O)CNC(=O)[C@@H](NC(=O)[C@H](Cc1ccc(F)cc1)NC(=O)CNC(=O)CNC[C@@H](N)Cc1ccccc1)[C@@H](C)O)C(=O)N[C@@H](CCCN=C(N)N)C(=O)N[C@@H](CCCCN)C(=O)N[C@@H](CO)C(=O)N[C@@H](C)C(=O)N[C@@H](CCCN=C(N)N)C(=O)N[C@@H](CCCCN)C(=O)N[C@@H](CCCN=C(N)N)C(=O)N[C@@H](CCCCN)C(=O)N[C@@H](CC(N)=O)C(=O)N[C@@H](CCC(=O)N(N)N)C(=O)NN (H-[X1]G[Phe(4-F)]TGARKSARKRKNE(N(NH2)2)-NHNH2)
Emax [10]: 53% | pKb [12]: 9.2 | pKb ([12]; Cavia porcellus): 8.48 | Emax [3]: Agonist | Log EC50 [4]: Agonist

CC(C)C[C@H](NC(=O)[C@H](CCCCN)NC(=O)[C@H](CCCN=C(N)N)NC(=O)[C@H](C)NC(=O)[C@H](CO)NC(=O)[C@H](CCCCN)NC(=O)[C@H](CCCN=C(N)N)NC(=O)[C@H](C)NC(=O)CNC(=O)[C@@H](NC(=O)[C@H](Cc1ccc(F)cc1)NC(=O)CNC(=O)CNC(=O)[C@@H](N)Cc1ccccc1)[C@@H](C)O)C(=O)N[C@@H](C)C(=O)N[C@@H](CC(N)=O)C(=O)N[C@@H](CCC(N)=O)C(N)=O
Emax [10]: 92% | EC50 [13]: 2.57 nM | EC50 [14]: 1.86 nM | Emax [11]: 56%

CC(C)C[C@H](NC(=O)[C@H](CCCCN)NC(=O)[C@H](CCCN=C(N)N)NC(=O)[C@H](C)NC(=O)[C@H](CO)NC(=O)[C@H](CCCCN)NC(=O)[C@H](CCCN=C(N)N)NC(=O)[C@H](C)NC(=O)CNC(=O)[C@@H](NC(=O)[C@H](Cc1ccccc1)NC(=O)CNC(=O)CNC(=O)[C@@H](N)Cc1ccccc1)[C@@H](C)O)C(=O)N[C@@H](C)C(=O)N[C@@H](CC(N)=O)C(=O)N[C@@H](CCC(N)=O)C(=O)O [NOCICEPTIN]
EC50 [13]: 5.37 nM | EC50 [14]: 5.25 nM

CC(C)C[C@H](NC(=O)[C@H](CCCCN)NC(=O)[C@H](CCCN=C(N)N)NC(=O)[C@H](C)NC(=O)[C@H](CO)NC(=O)[C@H](CCCCN)NC(=O)[C@H](CCCN=C(N)N)NC(=O)[C@H](C)NC(=O)CNC(=O)[C@@H](NC(=O)[C@H](Cc1ccc(F)cc1)NC(=O)CNC(=O)CNC(=O)CNCc1ccccc1)[C@@H](C)O)C(=O)N[C@@H](C)C(=O)N[C@@H](CC(N)=O)C(=O)N[C@@H](CCC(N)=O)C(N)=O
Emax [3]: Agonist | Log EC50 [4]: Agonist | pKb [6]: 7.16 | Activity [7]: Agonist | pKb [8]: 6.61 | Emax [9]: Agonist

C[C@H](NC(=O)CNC(=O)[C@@H](NC(=O)[C@H](Cc1ccc(F)cc1)NC(=O)CNC(=O)CNC(=O)[C@@H](N)Cc1ccccc1)[C@@H](C)O)C(=O)N[C@@H](CCCN=C(N)N)C(=O)N[C@@H](CCCCN)C(=O)N[C@@H](CO)C(=O)N[C@@H](C)C(=O)N[C@@H](CCCN=C(N)N)C(=O)N[C@@H](CCCCN)C(=O)N[C@@H](CCCN=C(N)N)C(=O)N[C@@H](CCCCN)C(=O)N[C@@H](CC(N)=O)C(=O)N[C@@H](CCC(=O)N(N)N)C(=O)NN
Emax [10]: 94% | Emax [11]: 55%

C[C@H](NC(=O)CNC(=O)[C@@H](NC(=O)[C@H](Cc1ccccc1)NC(=O)CNC(=O)CNC[C@@H](N)Cc1ccccc1)[C@@H](C)O)C(=O)N[C@@H](CCCN=C(N)N)C(=O)N[C@@H](CCCCN)C(=O)N[C@@H](CO)C(=O)N[C@@H](C)C(=O)N[C@@H](CCCN=C(N)N)C(=O)N[C@@H](CCCCN)C(=O)N[C@@H](CCCN=C(N)N)C(=O)N[C@@H](CCCCN)C(=O)N[C@@H](CC(N)=O)C(=O)N[C@@H](CCC(N)=O)C(N)=O (H-[X1]GFTGARKSARKRKNQ-NH2)
EC50 [2]: 0.933 nM | Ki [1]: 0.0316 nM | EC50 [5]: 0.24 nM

C[C@H](NC(=O)CNC(=O)[C@@H](NC(=O)[C@H](Cc1ccccc1)NC(=O)CNC(=O)CNC(=O)[C@@H](N)Cc1ccccc1)[C@@H](C)O)C(=O)N[C@@H](CCCN=C(N)N)C(=O)N[C@@H](CCCCN)C(=O)N[C@@H](CO)C(=O)N[C@@H](C)C(=O)N[C@@H](CCCN=C(N)N)C(=O)N[C@@H](CCCCN)C(=O)N[C@@H](CCCN=C(N)N)C(=O)N[C@@H](CCCCN)C(=O)N[C@@H](CC(N)=O)C(=O)N[C@@H](CCC(=O)N(N)N)C(=O)NN
Emax [10]: 95% | Emax [11]: 52%

C[C@H](NC(=O)CNC(=O)[C@@H](NC(=O)[C@H](Cc1ccc(F)cc1)NC(=O)CNC(=O)CNC(=O)CNCc1ccccc1)[C@@H](C)O)C(=O)N[C@@H](CCCN=C(N)N)C(=O)N[C@@H](CCCCN)C(=O)N[C@@H](CO)C(=O)N[C@@H](C)C(=O)N[C@@H](CCCN=C(N)N)C(=O)N[C@@H](CCCCN)C(=O)N[C@@H](CCCN=C(N)N)C(=O)N[C@@H](CCCCN)C(=O)N[C@@H](CC(N)=O)C(=O)N[C@@H](CCC(=O)N(N)N)C(=O)NN
pKb [12]: 7.97 | pKb ([12]; Cavia porcellus): 7.82 | Emax [3]: Agonist | Log EC50 [4]: Agonist | Activity [7]: Agonist | Emax [9]: Agonist

C[C@H](NC(=O)CNC(=O)[C@@H](NC(=O)[C@H](Cc1ccccc1)NC(=O)CNC(=O)CNC(=O)[C@@H](N)Cc1ccccc1)[C@@H](C)O)C(=O)N[C@@H](CCCN=C(N)N)C(=O)N[C@@H](CCCCN)C(=O)N[C@@H](CO)C(=O)N[C@@H](C)C(=O)N[C@@H](CCCN=C(N)N)C(=O)N[C@@H](CCCCN)C(=O)N[C@@H](CCCN=C(N)N)C(=O)N[C@@H](CCCCN)C(=O)N[C@@H](CC(N)=O)C(=O)N[C@@H](CCC(N)=O)C(N)=O
Ki [1]: 0.00692 nM | EC50 [13]: 0.759 nM | EC50 [14]: 1.12 nM | EC50 [5]: 0.1 nM

C[C@H](NC(=O)CNC(=O)[C@@H](NC(=O)[C@H](Cc1ccccc1)NC(=O)CNC(=O)CNC[C@@H](N)Cc1ccccc1)[C@@H](C)O)C(=O)N[C@@H](CCCN=C(N)N)C(=O)N[C@@H](CCCCN)C(=O)N[C@@H](CO)C(=O)N[C@@H](C)C(=O)N[C@@H](CCCN=C(N)N)C(=O)N[C@@H](CCCCN)C(=O)N[C@@H](CCCN=C(N)N)C(=O)N[C@@H](CCCCN)C(=O)N[C@@H](CC(N)=O)C(=O)N[C@@H](CCC(=O)N(N)N)C(=O)NN (H-[X1]GFTGARKSARKRKNE(N(NH2)2)-NHNH2)
Emax [3]: Agonist | Log EC50 [4]: Agonist | pKb [6]: 7.47 | Activity [7]: Agonist | pKb [8]: 8.04 | Emax [9]: Agonist

C[C@H](NC(=O)CNC(=O)[C@@H](NC(=O)[C@H](Cc1ccc(F)cc1)NC(=O)CNC(=O)CNC(=O)[C@@H](N)Cc1ccccc1)[C@@H](C)O)C(=O)N[C@@H](CCCNC(=N)N)C(=O)N[C@@H](CCCCN)C(=O)N[C@@H](CO)C(=O)N[C@@H](C)C(=O)N[C@@H](CCCNC(=N)N)C(=O)N[C@@H](CCCCN)C(=O)N[C@@H](CCCNC(=N)N)C(=O)N[C@@H](CCCCN)C(=O)N[C@@H](CC(N)=O)C(=O)N[C@@H](CCC(N)=O)C(N)=O
Ki [1]: 0.00479 nM | EC50 [13]: 0.437 nM | EC50 [14]: 1.05 nM
